We go through 5 compounds from ChEMBL document CHEMBL1143019, “Hybrid molecules of estrone: new compounds with potential antibacterial, antifungal, and antiproliferative activities” (2007).

Assay [1] has as its system Mycobacterium kansasii. The experiment in a line: Antimicrobial activity against Mycobacterium kansasii My 235/80 after 21 days. The assay is classed as functional. Particulars: 504 h. The essentials:
(§1)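 Run in Šula semisynthetic liquid medium containing bovine serum. Compounds added as DMSO solutions at final concentrations of […]. Each strain was also inoculated onto Löwenstein–Jensen medium to control inoculum sterility and growth.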

Assay [2] has as its system Mycobacterium avium. The experiment in a line: Antimicrobial activity against Mycobacterium avium My 330/88 after 21 days. Particulars: 504 h. The assay is classed as functional.
Assay [3] has as its system Mycobacterium kansasii. Description: Antimicrobial activity against Mycobacterium kansasii My 235/80 after 7 days. It counts as functional. The note with it: 168 h. In a few lines:
as §1

Another assay relates to K562. Description: Antiproliferative activity against human K562 cells after 72 hrs. It counts as functional. The note with it: K562, 72 h. The essentials: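 About 10,000 suspension cells per well in RPMI 1640 with 10% heat-inactivated FBS and penicillin/streptomycin, without HEPES. Exposed to 10 concentrations for 72 h at 37 °C in humidified 5% CO₂. Wells diluted 1:50 in CASYTON and counted electronically, each result the mean of three successive counts. GI50 is where the concentration–response curve crosses 50% of control cell count.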

Assay [4] relates to Mycobacterium tuberculosis. Description: Antimicrobial activity against Mycobacterium tuberculosis My 331/88 after 21 days. The assay is classed as functional. The note with it: 504 h.
The subject of assay [5] is Mycobacterium kansasii. The experiment in a line: Antimicrobial activity against Mycobacterium kansasii My 235/80 after 14 days. The assay is classed as functional. Particulars: 336 h. The essentials:
as §1

Assay [6] relates to Mycobacterium kansasii. The experiment in a line: Antimicrobial activity against Mycobacterium kansasii My 6509/96 after 14 days. It counts as functional. The note with it: 336 h. The essentials:
as §1

In assay [7] the test system is Mycobacterium avium. Description: Antimicrobial activity against Mycobacterium avium My 330/88 after 14 days. It counts as functional. The note with it: 336 h.
The test system of assay [8] is Mycobacterium tuberculosis. The experiment in a line: Antimicrobial activity against Mycobacterium tuberculosis My 331/88 after 14 days. The note with it: 336 h. It counts as functional.
A further assay deals with HeLa. The experiment in a line: Cytotoxicity against human HeLa cells after 72 hrs. It counts as functional. The note with it: for CC50: Homo sapiens, HeLa, 72 h. In a few lines:
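About 10,000 cells per well in RPMI 1640 were preincubated 48 h without compound. The 10 test concentrations were then applied onto the monolayers and incubated 72 h at 37 °C in humidified 5% CO₂. Monolayers fixed with glutaraldehyde, stained with 0.05% methylene blue, and eluted with 0.33 N HCl; optical density measured at 630 nm.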

Another assay has as its system L929. Description: Antiproliferative activity against mouse L929 cells after 72 hrs. The note with it: L929, 72 h. It counts as functional. The essentials: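 About 10,000 adherent cells per well in RPMI 1640 with 10% heat-inactivated FBS and penicillin/streptomycin, without HEPES. Exposed to 10 concentrations for 72 h at 37 °C in humidified 5% CO₂. Monolayers fixed with glutaraldehyde, stained 15 min with 0.05% methylene blue, and eluted with 0.33 N HCl; OD read at 630 nm. GI50 derived from dose–response curves relative to control.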

Assay [9] deals with Mycobacterium kansasii. Description: Antimicrobial activity against Mycobacterium kansasii My 6509/96 after 7 days. It counts as functional. The note with it: 168 h. The essentials:
as §1

For assay [10], the system named is Mycobacterium kansasii. The experiment in a line: Antimicrobial activity against Mycobacterium kansasii My 6509/96 after 21 days. It counts as functional. Particulars: 504 h. The essentials: as §1
In assay [11] the test system is Candida tropicalis. Description: Antifungal activity against Candida tropicalis 156 after 48 hrs. The assay is classed as functional. In a few lines: (§2)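 Modified NCCLS M27-A broth microdilution with clinical isolates subcultured on Sabouraud dextrose agar. Suspensions diluted 1:50 in RPMI 1640 to give a final inoculum of 0.5–2.5×10³ CFU/mL for yeasts or 0.5–5×10⁴ CFU/mL for molds. The RPMI had L-glutamine, no bicarbonate, and 0.165 M MOPS to pH 7.0. Twofold dilutions from 250 to 0.49. Plates held at 35 °C, humid, without agitation. MIC is the lowest concentration giving ≥80% inhibition versus drug-free control, read at 24 and 48 h.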

Assay [12] has as its system Candida tropicalis. Description: Antifungal activity against Candida tropicalis 156 after 24 hrs. The assay is classed as functional. The essentials: as §2
Assay [13] has as its system Trichosporon beigelii. The experiment in a line: Antifungal activity against Trichosporon beigelii 1188 after 48 hrs. The assay is classed as functional. The essentials: as §2
Assay [14] has as its system Lichtheimia corymbifera. Description: Antifungal activity against Absidia corymbifera 272 after 48 hrs. It counts as functional. The essentials:
as §2

In assay [15] the test system is Lichtheimia corymbifera. Description: Antifungal activity against Absidia corymbifera 272 after 24 hrs. The assay is classed as functional. In a few lines: as §2
In assay [16] the test system is Aspergillus fumigatus. Description: Antifungal activity against Aspergillus fumigatus 231 after 48 hrs. It counts as functional. In a few lines: as §2
The test system of assay [17] is Trichosporon beigelii. The experiment in a line: Antifungal activity against Trichosporon beigelii 1188 after 24 hrs. It counts as functional. In a few lines:
as §2

Another assay has as its system Trichophyton benhamiae. Description: Antifungal activity against Trichophyton mentagrophytes 445 after 120 hrs. It counts as functional, Arthroderma benhamiae. In a few lines: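 Same modified M27-A microdilution with the mold inoculum of 0.5–5×10⁴ CFU/mL. Medium was RPMI 1640 with L-glutamine, no bicarbonate, and 0.165 M MOPS at pH 7.0. Twofold dilutions from 250 to 0.49. Incubated at 35 °C in a humid atmosphere.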

Assay [18] deals with Candida albicans. Description: Antifungal activity against Candida albicans ATCC 44859 after 24 hrs. It counts as functional. Particulars: ATCC 44859, 24 h. The essentials:
as §2

The test system of assay [19] is Pichia kudriavzevii. The experiment in a line: Antifungal activity against Candida krusei E28 after 24 hrs. The assay is classed as functional. In a few lines: as §2
Assay [20] relates to Candida albicans. The experiment in a line: Antifungal activity against Candida albicans ATCC 44859 after 48 hrs. The assay is classed as functional. Particulars: ATCC 44859, 48 h. In a few lines:
as §2

The test system of assay [21] is Nakaseomyces glabratus. The experiment in a line: Antifungal activity against Candida glabrata 20/I after 24 hrs. The assay is classed as functional. In a few lines: as §2
The test system of assay [22] is Aspergillus fumigatus. The experiment in a line: Antifungal activity against Aspergillus fumigatus 231 after 24 hrs. The assay is classed as functional. In a few lines: as §2
Assay [23] has as its system Nakaseomyces glabratus. The experiment in a line: Antifungal activity against Candida glabrata 20/I after 48 hrs. It counts as functional. In a few lines:
as §2

Assay [24] relates to Pichia kudriavzevii. Description: Antifungal activity against Candida krusei E28 after 48 hrs. It counts as functional. In a few lines: as §2

Converted amounts (≈) assume the structure as drawn.

Consider `Sc1nnnn1-c1ccccc1`, for which the MIC (in the assay on Mycobacterium kansasii [1]; with Mycobacterium avium [2]; with Mycobacterium kansasii [3]; in assay [4]; with Mycobacterium kansasii [5]; against Mycobacterium kansasii [6]) was over 500 µM in each case. For the same compound, the MIC (against Mycobacterium avium [7]; in [8]; against Mycobacterium kansasii [9]; in the assay on Mycobacterium kansasii [10]) was over 500 µM throughout. Besides, the 50% growth inhibitory concentration (GI50) with K562 and in the assay on L929 was over 50 µg/mL in each case. Besides, the CC10 with HeLa was 40 µg/mL (≈ 224 µM). Further, the CC50 (as a rule, the concentration at which the toxic effect on the cells reaches its halfway point) with HeLa was over 50 µg/mL.
Take `OC(Cn1cncn1)(Cn1cncn1)c1ccc(F)cc1F` [FLUCONAZOLE]: the minimum inhibitory concentration (MIC) (commonly the lowest concentration that inhibits growth of the organism) in the assay with Candida tropicalis [11] is over 250 µM; in the assay with Candida tropicalis [12] it was 1.6 µM (≈ 0.49 µg/mL); in the assay on Trichosporon beigelii [13], 6.5 µM (≈ 1.99 µg/mL); in the assay with Lichtheimia corymbifera [14], over 250 µM; against Lichtheimia corymbifera [15], over 250 µM; in the assay with Aspergillus fumigatus [16], over 250 µM. Moreover, the MIC against Trichosporon beigelii [17] came out at 3.3 µM (≈ 1.01 µg/mL); with Trichophyton benhamiae it was 52.2 µM (≈ 16 µg/mL); against Candida albicans [18], 0.8 µM (≈ 0.245 µg/mL); in the assay with Pichia kudriavzevii [19], 52.2 µM (≈ 16 µg/mL); in the assay with Candida albicans [20], 1.6 µM (≈ 0.49 µg/mL); in the assay on Nakaseomyces glabratus [21] it was 13.1 µM (≈ 4.01 µg/mL). Further, the MIC in the assay on Aspergillus fumigatus [22] is over 250 µM; in the assay with Nakaseomyces glabratus [23], 52.2 µM (≈ 16 µg/mL); in the assay on Pichia kudriavzevii [24], 104 µM (≈ 32 µg/mL).
With `Sc1nnnn1-c1ccc(Cl)cc1`, the MIC in the assay on Mycobacterium kansasii [1] is over 500 µM; in the assay with Mycobacterium avium [2] it was over 500 µM; with Mycobacterium kansasii [3] it was 500 µM (≈ 106 µg/mL); in assay [4], over 500 µM; in the assay on Mycobacterium kansasii [5], over 500 µM; in the assay with Mycobacterium kansasii [6], 500 µM (≈ 106 µg/mL). For the same compound, the MIC in the assay on Mycobacterium avium [7] is over 500 µM; in assay [8], 500 µM (≈ 106 µg/mL); against Mycobacterium kansasii [9], 250 µM (≈ 53.2 µg/mL); in the assay with Mycobacterium kansasii [10], over 500 µM. Moreover, the GI50 (as a rule, the concentration that inhibits growth by half) is 42.6 µg/mL (≈ 200 µM) in the assay on K562 and over 50 µg/mL in the assay on L929. The compound further registered a CC10 in the assay with HeLa of 26.4 µg/mL (≈ 124 µM). This compound also came in with a CC50 in the assay with HeLa of 48.9 µg/mL (≈ 230 µM).
As for `Sc1nnnn1-c1ccc(Cl)c(Cl)c1`, the MIC against Mycobacterium kansasii [1] is 500 µM (≈ 124 µg/mL); with Mycobacterium avium [2] it was over 500 µM; against Mycobacterium kansasii [3], 500 µM (≈ 124 µg/mL); in assay [4] it was 250 µM (≈ 61.8 µg/mL); against Mycobacterium kansasii [5] it was 500 µM (≈ 124 µg/mL); in the assay on Mycobacterium kansasii [6], 500 µM (≈ 124 µg/mL). The MIC against Mycobacterium avium [7] is over 250 µM; in assay [8], 250 µM (≈ 61.8 µg/mL); against Mycobacterium kansasii [9], 250 µM (≈ 61.8 µg/mL); in the assay on Mycobacterium kansasii [10], 500 µM (≈ 124 µg/mL). For the same compound, the 50% growth inhibitory concentration (GI50) worked out at 31 µg/mL (≈ 125 µM) in the assay with K562 and 33.4 µg/mL (≈ 135 µM) in the assay with L929. The CC10 in the assay on HeLa came to 18.1 µg/mL (≈ 73.2 µM). This compound had a CC50 in the assay with HeLa of 33.3 µg/mL (≈ 135 µM).
In the case of `Cc1ccc(-n2nnnc2S)cc1`, the MIC against Mycobacterium kansasii [1] is over 500 µM; in the assay on Mycobacterium avium [2], over 500 µM; in the assay on Mycobacterium kansasii [3] it was 500 µM (≈ 96.1 µg/mL); in [4] it was over 500 µM; against Mycobacterium kansasii [5], over 500 µM; in the assay with Mycobacterium kansasii [6] it was 500 µM (≈ 96.1 µg/mL). For the same compound, the MIC in the assay on Mycobacterium avium [7] was 500 µM (≈ 96.1 µg/mL); in assay [8] it was 500 µM (≈ 96.1 µg/mL); in the assay with Mycobacterium kansasii [9] it was 500 µM (≈ 96.1 µg/mL); against Mycobacterium kansasii [10], over 500 µM. Moreover, the GI50 was 42.8 µg/mL (≈ 223 µM) with K562 and over 50 µg/mL in the assay on L929. Besides, the CC10 in the assay with HeLa was determined as 33 µg/mL (≈ 172 µM). Besides, the CC50 in the assay on HeLa is over 50 µg/mL.
